Measured values published in ChEMBL document CHEMBL3877308, “Design, synthesis and in vitro biological evaluation of oligopeptides targeting E. coli type I signal peptidase (LepB)” (Bioorg Med Chem, 2017).
Converted amounts (≈) assume the structure as drawn.

Assays:
[1] = biological target: Signal peptidase I (Escherichia coli K-12) (UniProt P00803); experiment: Potency index, ratio of decanoyl-PTANA-CHO IC50 to compound IC50 for full length Escherichia coli His6-tagged LepB expressed in Escherichia coli C43(DE3)
[2] = Hemolytic activity against human RBC at 100 uM after 45 mins by spectrophotometric method relative to control; assay type: ADME, cell-based, Erythrocyte; details: red blood cells (RBC), read-out: Activity
Outline: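 Hemolysis was tested using red blood cells from heparinized human blood.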

[3] = biological target: Signal peptidase I (Escherichia coli K-12) (UniProt P00803); experiment: (§1) Inhibition of full length Escherichia coli His6-tagged LepB expressed in Escherichia coli C43(DE3) assessed as residual activity at 0.039 uM using dabcyl-VEVGGTATAGAFSRPGLE-(EDANS) as substrate preincubated for 10 mins followed by substrate addition measured for 2 hrs by FRET assay relative to control
Outline: (§2)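 Enzyme came from the membrane fraction, extracted with 1% reduced Triton X-100 and purified by metal-chelation chromatography in 0.5% detergent. FRET pair was dabcyl acceptor and EDANS donor. EcLepB (final about 50 nM) was pre-incubated with compound 10 min at 22 °C. Reaction was then run with 8 µM substrate, following the linear fluorescence increase at 22 °C for 2 h.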

Klebsiella pneumoniae = experiment: Antibacterial activity against wild type Klebsiella pneumoniae […] after 16 to 20 hrs by broth microdilution assay; assay type: functional
Outline: (§3)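 MIC by broth microdilution in cation-adjusted Mueller-Hinton II medium, following EUCAST and CLSI guidelines; panel of Gram-negative strains plus S. aureus ATCC 29213.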

Pseudomonas aeruginosa [4] = experiment: Antibacterial activity against wild type Pseudomonas aeruginosa PAO1 after 16 to 20 hrs by broth microdilution assay; assay type: functional; outline: as §3
Acinetobacter baumannii = experiment: Antibacterial activity against wild type Acinetobacter baumannii ATCC 19606 after 16 to 20 hrs by broth microdilution assay; assay type: functional; outline: as §3
[5] = biological target: Signal peptidase I (Escherichia coli K-12) (UniProt P00803); experiment: as §1, with “0.313” for “0.039”; outline: as §2
[6] = Cytotoxicity against human HepG2 cells assessed as reduction in cell viability after 72 hrs by fluorescein diacetate dye based fluorometric microculture assay; assay type: toxicity
Outline: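 FMCA on HepG2 cells read at 72 h. Survival index (%) is fluorescence in test wells as percent of control cultures, with blank values subtracted. IC50 was obtained by non-linear regression of log concentration-effect curves.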

[7] = biological target: Signal peptidase I (Escherichia coli K-12) (UniProt P00803); experiment: as §1, with “1.25” for “0.039”; outline: as §2
[8] = biological target: Signal peptidase I (Escherichia coli K-12) (UniProt P00803); experiment: (§4) Inhibition of full length Escherichia coli His6-tagged LepB expressed in Escherichia coli C43(DE3) assessed as residual activity at 10 uM using dabcyl-VEVGGTATAGAFSRPGLE-(EDANS) as substrate preincubated for 10 mins followed by substrate addition measured for 2 hrs by FRET assay relative to control; outline: as §2
[9] = biological target: Signal peptidase I (Escherichia coli K-12) (UniProt P00803); experiment: as §4, with “at 0.001” for “at 10”; outline: as §2
Staphylococcus aureus = experiment: Antibacterial activity against wild type Staphylococcus aureus ATCC 29213 after 16 to 20 hrs by broth microdilution assay; assay type: functional; outline: as §3
Escherichia coli [10] = experiment: Antibacterial activity against Escherichia coli CH3130 harboring tolC deletion mutant after 16 to 20 hrs by broth microdilution assay; assay type: functional
Outline: (§5)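 Broth microdilution MIC in cation-adjusted Mueller-Hinton II medium, following EUCAST and CLSI guidelines; tested on a panel of Gram-negative strains plus S. aureus ATCC 29213 (wild-type).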

[11] = biological target: Signal peptidase I (Escherichia coli K-12) (UniProt P00803); experiment: Inhibition of full length Escherichia coli His6-tagged LepB expressed in Escherichia coli C43(DE3) at 100 uM using dabcyl-VEVGGTATAGAFSRPGLE-(EDANS) as substrate preincubated for 10 mins followed by substrate addition measured for 2 hrs by FRET assay relative to control; outline: as §2
Pseudomonas aeruginosa [12] = experiment: Antibacterial activity against wild type Pseudomonas aeruginosa PAO750 harboring efflux defective mutant after 16 to 20 hrs by broth microdilution assay; assay type: functional; outline: as §5
[13] = biological target: Signal peptidase I (Escherichia coli K-12) (UniProt P00803); experiment: as §4, with “at 0.0005” for “at 10”; outline: as §2
[14] = biological target: Signal peptidase I (Escherichia coli K-12) (UniProt P00803); experiment: as §4, with “at 0.156” for “at 10”; outline: as §2
[15] = biological target: Signal peptidase I (Escherichia coli K-12) (UniProt P00803); experiment: Inhibition of full length Escherichia coli His6-tagged LepB expressed in Escherichia coli C43(DE3) assessed as residual activity at 2.5 uM using dabcyl-VEVGGTATAGAFSRPGLE-(EDANS) as substrate preincubated for 10 mins followed by substrate addition measured for 2 hrs by FRET assay relative to control; outline: as §2
[16] = biological target: Signal peptidase I (Escherichia coli K-12) (UniProt P00803); experiment: Inhibition of full length Escherichia coli His6-tagged LepB expressed in Escherichia coli C43(DE3) assessed as residual activity at 5 uM using dabcyl-VEVGGTATAGAFSRPGLE-(EDANS) as substrate preincubated for 10 mins followed by substrate addition measured for 2 hrs by FRET assay relative to control; outline: as §2
[17] = biological target: Signal peptidase I (Escherichia coli K-12) (UniProt P00803); experiment: as §4, with “at 0.01” for “at 10”; outline: as §2
Escherichia coli [18] = experiment: Antibacterial activity against wild type Escherichia coli ATCC 25922 after 16 to 20 hrs by broth microdilution assay; assay type: functional; outline: as §3
[19] = biological target: Signal peptidase I (Escherichia coli K-12) (UniProt P00803); experiment: as §4, with “at 0.02” for “at 10”; outline: as §2
[20] = biological target: Signal peptidase I (Escherichia coli K-12) (UniProt P00803); experiment: as §4, with “at 0.625” for “at 10”; outline: as §2
Signal peptidase I = Signal peptidase I (Escherichia coli K-12, UniProt P00803); experiment: Inhibition of full length Escherichia coli His6-tagged LepB expressed in Escherichia coli C43(DE3) using dabcyl-VEVGGTATAGAFSRPGLE-(EDANS) as substrate preincubated for 10 mins followed by substrate addition measured for 2 hrs by FRET assay
Outline: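 Enzyme extracted from the membrane fraction with 1% reduced Triton X-100 and purified by metal-chelation chromatography in 0.5% detergent. Enzyme (final ~50 nM) was pre-incubated with compound for 10 min at 22 °C. The linear rise in EDANS donor fluorescence (dabcyl acceptor) was then followed at 22 °C for 2 h. IC50 came from non-linear regression of sigmoidal rate-versus-concentration curves.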

Escherichia coli [21] = experiment: Antibacterial activity against Escherichia coli D22 harboring lpxC mutant after 16 to 20 hrs by broth microdilution assay; assay type: functional; outline: as §5
[22] = biological target: Signal peptidase I (Escherichia coli K-12) (UniProt P00803); experiment: as §4, with “at 0.078” for “at 10”; outline: as §2
[23] = biological target: Signal peptidase I (Escherichia coli K-12) (UniProt P00803); experiment: as §4, with “at 0.002” for “at 10”; outline: as §2
[24] = biological target: Signal peptidase I (Escherichia coli K-12) (UniProt P00803); experiment: as §4, with “at 0.0977” for “at 10”; outline: as §2
[25] = biological target: Signal peptidase I (Escherichia coli K-12) (UniProt P00803); experiment: as §4, with “at 0.391” for “at 10”; outline: as §2
[26] = biological target: Signal peptidase I (Escherichia coli K-12) (UniProt P00803); experiment: as §4, with “at 0.195” for “at 10”; outline: as §2
[27] = biological target: Signal peptidase I (Escherichia coli K-12) (UniProt P00803); experiment: as §4, with “at 6.25” for “at 10”; outline: as §2
[28] = biological target: Signal peptidase I (Escherichia coli K-12) (UniProt P00803); experiment: Inhibition of full length Escherichia coli His6-tagged LepB expressed in Escherichia coli C43(DE3) assessed as residual activity at 25 uM using dabcyl-VEVGGTATAGAFSRPGLE-(EDANS) as substrate preincubated for 10 mins followed by substrate addition measured for 2 hrs by FRET assay relative to control; outline: as §2
[29] = biological target: Signal peptidase I (Escherichia coli K-12) (UniProt P00803); experiment: as §4, with “at 12.5” for “at 10”; outline: as §2
[30] = biological target: Signal peptidase I (Escherichia coli K-12) (UniProt P00803); experiment: as §4, with “at 0.0244” for “at 10”; outline: as §2
[31] = biological target: Signal peptidase I (Escherichia coli K-12) (UniProt P00803); experiment: Inhibition of full length Escherichia coli His6-tagged LepB expressed in Escherichia coli C43(DE3) assessed as residual activity at 100 uM using dabcyl-VEVGGTATAGAFSRPGLE-(EDANS) as substrate preincubated for 10 mins followed by substrate addition measured for 2 hrs by FRET assay relative to control; outline: as §2
[32] = biological target: Signal peptidase I (Escherichia coli K-12) (UniProt P00803); experiment: as §4, with “at 0.0488” for “at 10”; outline: as §2
[33] = biological target: Signal peptidase I (Escherichia coli K-12) (UniProt P00803); experiment: as §4, with “at 0.781” for “at 10”; outline: as §2
[34] = biological target: Signal peptidase I (Escherichia coli K-12) (UniProt P00803); experiment: Inhibition of full length Escherichia coli His6-tagged LepB expressed in Escherichia coli C43(DE3) assessed as residual activity at 50 uM using dabcyl-VEVGGTATAGAFSRPGLE-(EDANS) as substrate preincubated for 10 mins followed by substrate addition measured for 2 hrs by FRET assay relative to control; outline: as §2
[35] = biological target: Signal peptidase I (Escherichia coli K-12) (UniProt P00803); experiment: as §4, with “at 1.56” for “at 10”; outline: as §2
[36] = biological target: Signal peptidase I (Escherichia coli K-12) (UniProt P00803); experiment: as §4, with “at 3.13” for “at 10”; outline: as §2
[37] = biological target: Signal peptidase I (Escherichia coli K-12) (UniProt P00803); experiment: as §4, with “at 0.005” for “at 10”; outline: as §2

Signal peptidase I, sequence (P00803 whole entry): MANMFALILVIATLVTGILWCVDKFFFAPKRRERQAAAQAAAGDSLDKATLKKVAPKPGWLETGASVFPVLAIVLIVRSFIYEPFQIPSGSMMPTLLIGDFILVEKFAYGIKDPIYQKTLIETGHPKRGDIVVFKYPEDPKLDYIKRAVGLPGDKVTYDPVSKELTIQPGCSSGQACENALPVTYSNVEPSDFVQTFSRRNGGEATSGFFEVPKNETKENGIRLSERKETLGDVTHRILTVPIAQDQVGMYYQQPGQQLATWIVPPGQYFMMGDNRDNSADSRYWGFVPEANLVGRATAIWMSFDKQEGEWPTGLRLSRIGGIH
Signal peptidase I (Escherichia coli K-12), sequence (P00803 whole entry): as above

Structure (SMILES) | hemolysis at 0.75 h, 100 µM [2] [%] | Activity [3] [%] | MIC (Klebsiella pneumoniae) [mg/L] | MIC (Pseudomonas aeruginosa [4]) [mg/L] | MIC (Acinetobacter baumannii) [mg/L] | Activity [5] [%] | IC50 at 72 h [6] [µM] | Activity [7] [%] | Activity [8] [%] | Activity [9] [%] | MIC (Staphylococcus aureus) [mg/L] | MIC (Escherichia coli [10]) [mg/L] | inhibition [11] [%] | MIC (Pseudomonas aeruginosa [12]) [mg/L] | Activity [13] [%] | Activity [14] [%] | Activity [15] [%] | MIC (Escherichia coli [18]) [mg/L] | IC50 (Signal peptidase I) [µM] | MIC (Escherichia coli [21]) [mg/L] | further results
CCCCCCCCCC(=O)N1CCC[C@H]1C(=O)N[C@H](C(=O)N[C@@H](C)C(=O)N[C@@H](CC(N)=O)C(=O)N[C@@H](C)B1O[C@@H]2C[C@@H]3C[C@@H](C3(C)C)[C@]2(C)O1)[C@H](C)O | 0.4 | 47 | > 64 | > 64 | > 64 | 19.7 | 7.8 | 16.9 | 0.084 | 84.5 | 32 (≈ 42.1 µM) | > 64 | > 50 | > 64 | 82.6 | 29.6 | 17.2 | > 64 | 0.048 | > 64 | Ratio IC50 [1]: 25; Activity [16]: 10.6%; Activity [17]: 84.2%; Activity [19]: 66.8%; Activity [20]: 18.1%; Activity [22]: 36.4%; Activity [23]: 81.9%
CC(O)[C@H](NC(=O)[C@@H]1CCCN1)C(=O)N[C@@H](C)C(=O)N[C@@H](CC(N)=O)C(=O)N[C@@H](C)B1O[C@@H]2C[C@@H]3C[C@@H](C3(C)C)[C@]2(C)O1 (single isomer, unassigned) |  |  | > 64 | > 64 | > 64 |  | > 64 |  |  |  | > 64 | > 64 | > 50 | > 64 |  |  |  | > 64 | 26 | > 64 | Activity [24]: 96%; Activity [25]: 95%; Activity [26]: 95.4%; Activity [27]: 85.8%; Activity [28]: 56.9%; Activity [29]: 67.2%; Activity [30]: 92.7%; Activity [31]: 25.1%; Activity [32]: 96.7%; Activity [33]: 95%; Activity [34]: 35.6%; Activity [35]: 90.7%; Activity [36]: 88.6%
CCCCCCc1ccc(-c2ccc(C(=O)N3CC(CN)C[C@H]3C(=O)N[C@H](C(=O)N[C@@H](C)C(=O)N[C@@H](CC(N)=O)C(=O)N[C@@H](C)B(O)O)[C@H](C)O)cc2)cc1 (stereo partly drawn) | 2.5 | 27.7 | 8 (≈ 10.4 µM) | 64 (≈ 83.6 µM) | 8 (≈ 10.4 µM) | 25.3 | 15.6 | 28.4 | 24.6 | 86.8 | 0.25 (≈ 0.326 µM) | 2 (≈ 2.61 µM) | > 50 | 4 (≈ 5.22 µM) | 88.8 | 27.4 | 24.8 | 16 (≈ 20.9 µM) | 0.006 | 0.5 (≈ 0.653 µM) | Activity [37]: 60.1%; Activity [16]: 28.2%; Activity [17]: 51.8%; Activity [19]: 36.2%; Activity [20]: 25.1%; Activity [22]: 25.7%; Activity [23]: 85.8%
